Reference: publication PMC3557458 (Journal of molecular biology, 2012)
Entries after “also recorded” stand apart in the source; their conditions may differ.

Legend:
Bim and Bad BH3 peptides = format: binding, human; conditions: FP competition, Bim-22 and Bad-22, Ki relative to Bcl-xL
Summary of the method: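 His6-tagged Bcl-xL variants (E. coli RP3098, Ni-NTA under native conditions) at 50 nM with 15 nM fluorescein-labelled peptide, which varied by variant, competed against serially diluted unlabelled peptide. Equilibrated ≥3 hr at ~25 °C; anisotropy read in duplicate. Ki values were fitted using direct-binding Kd values, then normalized to averaged parent-protein Ki.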

[1] = target: recombinant native Bcl-xL (human) (UniProt Q07817); assay: fluorescence polarisation
RX1, recombinant (human) = RX1, recombinant (human) (UniProt Q07817); assay: fluorescence polarisation
RX1 = RX1 (Homo sapiens, UniProt Q07817, A142G/F105L/F146A/L130I/Q111G/Q125V/S122I/V126A/Y101H); format: binding; conditions: from Ki values of RX1 and Bcl-xL for Bim-22 and Bad-22
[2] = test system: fluoresceinated Bim vs. Bad BH3; assay: Fluorescence polarization direct binding of fluoresceinated Bim vs. Bad BH3; parameters: species or system human; conditions: labeled peptide 5 nM, at least 1 hr, ~25 °C
[3] = target: recombinant native Bcl-xL (human, UniProt Q07817-1 1-209); assay: fluorescence polarisation
Sequence of recombinant native Bcl-xL (Q07817 1-209): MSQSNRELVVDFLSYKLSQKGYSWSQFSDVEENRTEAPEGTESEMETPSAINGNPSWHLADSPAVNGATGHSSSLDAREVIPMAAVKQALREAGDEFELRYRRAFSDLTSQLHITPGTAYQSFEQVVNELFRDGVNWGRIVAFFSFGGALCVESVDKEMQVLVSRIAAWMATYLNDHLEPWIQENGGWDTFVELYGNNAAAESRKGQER

“A104M: Bcl-xL point mutant A104M (not in RX1)” was tested, and the “Bad vs. Bim binding preference of point mutation in the context of Bcl-xL” value (“Bad vs. Bim binding preference” below) (Bim and Bad BH3 peptides) was “confirmed to be specific”.

With A142G: Bcl-xL point mutant A142G the “Bad vs. Bim binding preference” value (Bim and Bad BH3 peptides) was “preferred binding Bad over Bim”.

Bad-22, Bad BH3 peptide of 22 residues showed a Ki [1] of 2 nM and a Ki (RX1, recombinant (human)) of 33 nM.

Bim-22, Bim BH3 peptide of 22 residues showed a Ki [1] of 3 nM and a Ki (RX1, recombinant (human)) greater than 50000 nM.

In the case of F105L: Bcl-xL point mutant F105L, the “Bad vs. Bim binding preference” value (Bim and Bad BH3 peptides) is reported as “favored Bim binding over Bad”.

In the case of F146A: Bcl-xL point mutant F146A, the “Bad vs. Bim binding preference” value (Bim and Bad BH3 peptides) is reported as “did not confer specificity”.

In the case of L130I: Bcl-xL point mutant L130I, the “Bad vs. Bim binding preference” value (Bim and Bad BH3 peptides) is reported as “shown not to be”.

For “S122I: Bcl-xL point mutant, Ser 122 to Ile”, the “Bad vs. Bim binding preference” value (Bim and Bad BH3 peptides) was “preferred binding Bad over Bim; also recorded: confirmed to be specific”.

For V126A: Bcl-xL point mutant V126A, the “Bad vs. Bim binding preference” value (Bim and Bad BH3 peptides) was “preferred binding Bad over Bim”.

B1: RX1: Re-designed Bcl-xL variant: Y101H, F105L, Q111G, S122I, Q125V, V126A, L130I, A142G, F146A (protein)
chain: MSQSNRELVVDFLSYKLSQKGYSWSQFSDVEENRTEAPEGTESEMETPSAINGNPSWHLADSPAVNGATGHSSSLDAREVIPMAAVKQALREAGDEFELRHRRALSDLTSGLHITPGTAYQIFEVAVNEIFRDGVNWGRIVGFFSAGGALCVESVDKEMQVLVSRIAAWMATYLNDHLEPWIQENGGWDTFVELYGNNAAAESRKGQER
modifications: left off: His6, end not stated, state not stated
With B1 the “specificity increase for Bad BH3 over Bim BH3 relative to native Bcl-xL” value (RX1) was ≥ 1,000 fold and the “preference for binding Bad over Bim, direct binding” value [2] was “strong preference”.

In the case of EQWAREIGAQLRRMADDLNAQYERRRQE [PUMA BH3 peptide], the Ki [3] is reported as less than 0.1 nM.

For LWAAQRYGRELRRMSDEFVDSFKKGLPR (peptide, UniProt Q92934 104-131, looked up) [Bad-28, recombinant Bad BH3 28-mer peptide], the Ki [3] was less than 0.1 nM.
